{
  "source": "paper PMC6595297",
  "about": "(British Journal of Clinical Pharmacology, 2019)",
  "key": {"[1]": {"assay": "Phase I DDI study: pevonedistat plasma PK alone and with itraconazole", "assay_type": "in vivo, human", "details": "for AUC(0-t) / AUC(0-inf) / Cmax / clearance / half-life: human, plasma; for AUC(0-t): AUClast; for Cmax: C max; for clearance: CL; for half-life: t 1/2, mean (standard deviation)", "in_short": "(§1)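 Single IV pevonedistat given on day 1 alone and on day 8 with the CYP3A inhibitor. K2EDTA plasma was sampled within 1 h predose, at end of infusion, and at 0.5, 1, 2, 3, 4, 8, 12, 24, 48 and 72 h postdose. Samples were assayed by two GLP-validated LC–MS/MS methods (0.0500–25.0 and 1.00–500 ng mL−1). Noncompartmental PK was used. Day 8/day 1 geometric mean ratios with 90% CIs came from ANOVA (subject random), back-transformed.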"}, "[2]": {"assay": "Phase I DDI study: pevonedistat plasma PK alone and with fluconazole", "assay_type": "in vivo, human", "in_short": "as §1"}, "[3]": {"details": "estimated across doses and schedules, 1‐h IV infusion; cited from earlier work"}, "[4]": {"test_system": "multidrug resistance protein 1 (MDR1)/P‐glycoprotein (P‐gp)", "details": "in vitro, ref data on file; cited from earlier work"}, "CYP3A4": {"test_system": "CYP3A4", "details": "in vitro metabolism studies, ref data on file; cited from earlier work"}, "[5]": {"details": "Pevonedistat 8 mg m^−2, + itraconazole (day 8) vs alone (day 1), n = 13"}, "[6]": {"details": "Pevonedistat 15 mg m^−2, + itraconazole (day 8) vs alone (day 1), n = 6"}, "[7]": {"details": "Pevonedistat 20 mg m^−2, + itraconazole (day 8) vs alone (day 1), n = 14"}, "[8]": {"details": "dose‐normalized PK, 8–20 mg m^−2 pooled, + itraconazole vs alone, n = 33"}, "[9]": {"details": "intravenous, 8 mg, geometric LS mean reference condition (day 1), Pevonedistat 8 mg m^−2 alone, itraconazole cohort, n = 13"}, "[10]": {"details": "intravenous, 15 mg, geometric LS mean reference condition (day 1), Pevonedistat 15 mg m^−2 alone, itraconazole cohort, n = 6"}, "[11]": {"details": "intravenous, 20 mg, geometric LS mean reference condition (day 1), Pevonedistat 20 mg m^−2 alone, itraconazole cohort, n = 14"}, "[12]": {"details": "intravenous, geometric LS mean test condition (day 8), Pevonedistat 8 mg m^−2 + itraconazole, n = 13, value from n − 1 patients"}, "[13]": {"details": "intravenous, geometric LS mean test condition (day 8), Pevonedistat 15 mg m^−2 + itraconazole, n = 6"}, "[14]": {"details": "intravenous, geometric LS mean test condition (day 8), Pevonedistat 20 mg m^−2 + itraconazole, n = 14"}, "[15]": {"details": "iv, 8 mg, geometric mean (% CV), 8 mg m^−2 IV single dose, – itraconazole (day 1), n=13"}, "[16]": {"details": "iv, 20 mg, geometric mean (% CV), 20 mg m^−2 IV single dose, – itraconazole (day 1), n=14"}, "[17]": {"details": "integrated analysis, 8–20 mg m^−2, n = 33"}, "[18]": {"details": "Pevonedistat 8 mg m^−2, + fluconazole (day 8) vs alone (day 1), n = 12"}, "[19]": {"details": "human, plasma, intravenous, 8 mg"}},
  "data": [
    {"molecule": "NS(=O)(=O)OC[C@@H]1C[C@@H](n2ccc3c(N[C@H]4CCc5ccccc54)ncnc32)C[C@@H]1O", "note": "[Pevonedistat]", "values": [
      {"measurement": "AUClast, geometric LS mean ratio (test/reference) (90% CI)", "setting": "[1]; [5]", "result": "121.57 (110.92–133.24) %"},
      {"measurement": "AUC∞, geometric LS mean ratio (test/reference) (90% CI)", "setting": "[1]; [5]", "result": "122.95 (112.13–134.82) %"},
      {"measurement": "C max, geometric LS mean ratio (test/reference) (90% CI)", "setting": "[1]; [5]", "result": "113.05 (85.35–149.74) %"},
      {"measurement": "AUClast, geometric LS mean ratio (test/reference) (90% CI)", "setting": "[1]; [6]", "result": "130.16 (106.99–158.35) %"},
      {"measurement": "AUC∞, geometric LS mean ratio (test/reference) (90% CI)", "setting": "[1]; [6]", "result": "132.70 (111.10–158.49) %"},
      {"measurement": "C max, geometric LS mean ratio (test/reference) (90% CI)", "setting": "[1]; [6]", "result": "159.55 (89.97–282.96) %"},
      {"measurement": "AUClast, geometric LS mean ratio (test/reference) (90% CI)", "setting": "[1]; [7]", "result": "101.36 (90.72–113.23) %"},
      {"measurement": "AUC∞, geometric LS mean ratio (test/reference) (90% CI)", "setting": "[1]; [7]", "result": "100.89 (91.14–111.68) %"},
      {"measurement": "C max, geometric LS mean ratio (test/reference) (90% CI)", "setting": "[1]; [7]", "result": "77.26 (55.19–108.17) %"},
      {"measurement": "Dose‐normalized AUClast, geometric LS mean ratio (test/reference) (90% CI)", "setting": "[1]; [8]", "result": "113.61 (105.65–122.18) %"},
      {"measurement": "Dose‐normalized AUC∞, geometric LS mean ratio (test/reference) (90% CI)", "setting": "[1]; [8]", "result": "114.24 (106.54–122.50) %"},
      {"measurement": "Dose‐normalized C max, geometric LS mean ratio (test/reference) (90% CI)", "setting": "[1]; [8]", "result": "102.41 (83.12–126.19) %"},
      {"measurement": "AUC(0-t)", "setting": "[1]; [9]", "result": 459, "unit": "ng·h/mL"},
      {"measurement": "AUC(0-inf)", "setting": "[1]; [9]", "result": 465, "unit": "ng·h/mL"},
      {"measurement": "AUC(0-t)", "setting": "[1]; [10]", "result": 793, "unit": "ng·h/mL"},
      {"measurement": "AUC(0-inf)", "setting": "[1]; [10]", "result": 798, "unit": "ng·h/mL"},
      {"measurement": "AUC(0-t)", "setting": "[1]; [11]", "result": 1110, "unit": "ng·h/mL"},
      {"measurement": "AUC(0-inf)", "setting": "[1]; [11]", "result": 1120, "unit": "ng·h/mL"},
      {"measurement": "AUC(0-t)", "setting": "[1]; [12]", "result": 558, "unit": "ng·h/mL"},
      {"measurement": "AUC(0-t)", "setting": "[1]; intravenous, geometric LS mean test condition (day 8), Pevonedistat 15 mg m^−2 + itraconazole, n = 6, value from n − 1 patients", "result": 1030, "unit": "ng·h/mL"},
      {"measurement": "AUC(0-t)", "setting": "[1]; intravenous, geometric LS mean test condition (day 8), Pevonedistat 20 mg m^−2 + itraconazole, n = 14, value from n − 1 patients", "result": 1130, "unit": "ng·h/mL"},
      {"measurement": "AUC(0-inf)", "setting": "[1]; [12]", "result": 572, "unit": "ng·h/mL"},
      {"measurement": "AUC(0-inf)", "setting": "[1]; [13]", "result": 1060, "unit": "ng·h/mL"},
      {"measurement": "AUC(0-inf)", "setting": "[1]; [14]", "result": 1130, "unit": "ng·h/mL"},
      {"measurement": "Cmax", "setting": "[1]; intravenous, geometric LS mean test condition (day 8), Pevonedistat 8 mg m^−2 + itraconazole, n = 13", "result": 66.8, "unit": "ng/mL"},
      {"measurement": "Cmax", "setting": "[1]; [13]", "result": 193, "unit": "ng/mL"},
      {"measurement": "Cmax", "setting": "[1]; [14]", "result": 137, "unit": "ng/mL"},
      {"measurement": "AUC(0-inf)", "setting": "[1]; [15]", "result": 465, "unit": "ng·h/mL"},
      {"measurement": "clearance", "setting": "[1]; [15]", "result": 487, "unit": "mL/min"},
      {"measurement": "half-life", "setting": "[1]; iv, 8 mg, 8 mg m^−2 IV single dose, – itraconazole (day 1), n=13", "result": 10.8, "unit": "h"},
      {"measurement": "AUC(0-inf)", "setting": "[1]; iv, 15 mg, geometric mean (% CV), 15 mg m^−2 IV single dose, – itraconazole (day 1), n=6", "result": 798, "unit": "ng·h/mL"},
      {"measurement": "half-life", "setting": "[1]; iv, 15 mg, 15 mg m^−2 IV single dose, – itraconazole (day 1), n=6", "result": 9.8, "unit": "h"},
      {"measurement": "AUC(0-inf)", "setting": "[1]; [16]", "result": 1120, "unit": "ng·h/mL"},
      {"measurement": "clearance", "setting": "[1]; [16]", "result": 597, "unit": "mL/min"},
      {"measurement": "half-life", "setting": "[1]; iv, 20 mg, 20 mg m^−2 IV single dose, – itraconazole (day 1), n=14", "result": 10, "unit": "h"},
      {"measurement": "half-life", "setting": "[1]; iv, 8 mg m^−2 IV single dose, + itraconazole (day 8), n=13", "result": 13.5, "unit": "h"},
      {"measurement": "half-life", "setting": "[1]; iv, 15 mg m^−2 IV single dose, + itraconazole (day 8), n=6", "result": 11, "unit": "h"},
      {"measurement": "half-life", "setting": "[1]; iv, 20 mg m^−2 IV single dose, + itraconazole (day 8), n=14", "result": 10.8, "unit": "h"},
      {"measurement": "Dose‐normalized AUC∞ geometric mean ratio, presence vs. absence of itraconazole", "setting": "[1]; [17]", "result": 1.14},
      {"measurement": "Increase in geometric mean dose‐normalized AUC∞ with itraconazole", "setting": "[1]; [17]", "result": 14, "unit": "%"},
      {"measurement": "AUC∞ geometric mean ratio, presence vs. absence of itraconazole", "setting": "[1]; pevonedistat 8 mg m^−2", "result": 1.23},
      {"measurement": "Increase in pevonedistat plasma systemic exposure with concomitant itraconazole", "setting": "[1]; pevonedistat 8 mg m^−2 single dose", "result": 23, "unit": "%"},
      {"measurement": "AUC∞ geometric mean ratio, presence vs. absence of itraconazole", "setting": "[1]; pevonedistat 20 mg m^−2", "result": 1.01},
      {"measurement": "AUClast, geometric LS mean ratio (test/reference) (90% CI)", "setting": "[2]; [18]", "result": "110.21 (102.34–118.69) %"},
      {"measurement": "AUC∞, geometric LS mean ratio (test/reference) (90% CI)", "setting": "[2]; [18]", "result": "110.66 (102.53–119.43) %"},
      {"measurement": "C max, geometric LS mean ratio (test/reference) (90% CI)", "setting": "[2]; [18]", "result": "98.75 (82.60–118.05) %"},
      {"measurement": "AUC(0-inf)", "setting": "[2]; [19]", "result": 450, "unit": "ng·h/mL"},
      {"measurement": "AUC(0-t)", "setting": "[2]; [19]", "result": 445, "unit": "ng·h/mL"},
      {"measurement": "Cmax", "setting": "[2]; [19]", "result": 51.6, "unit": "ng/mL"},
      {"measurement": "AUC(0-inf)", "setting": "[2]; human, plasma, iv, 8 mg", "result": 450, "unit": "ng·h/mL"},
      {"measurement": "Cmax", "setting": "[2]; human, plasma, iv, 8 mg", "result": 51.6, "unit": "ng/mL"},
      {"measurement": "clearance", "setting": "[2]; human, plasma, iv, 8 mg", "result": 528, "unit": "mL/min"},
      {"measurement": "half-life", "setting": "[2]; human, plasma, iv, 8 mg", "result": 11.1, "unit": "h"},
      {"measurement": "AUC∞ geometric mean ratio, presence vs. absence of fluconazole", "setting": "[2]; pevonedistat 8 mg m^−2, n = 12", "result": 1.11},
      {"measurement": "Mean terminal elimination half‐life (t 1/2)", "setting": "[3]", "result": "10 to 11", "unit": "h"},
      {"measurement": "Substrate of MDR1/P‐gp", "setting": "[4]", "result": "substrate"},
      {"measurement": "Contribution of CYP3A4 to pevonedistat biotransformation", "setting": "CYP3A4", "result": 97, "unit": "%"}
    ]}
  ]
}
